Data from ChEMBL document CHEMBL4130377 (Eur J Med Chem, 2017).
Calls of active or inactive are those of the source. The calls are words filed in the database; no cut-off is given here.

Experiments:
Mus musculus [1] = assay: Anorectic activity in overnight fasted ICR mouse assessed as reduction in cumulative food intake at 1000 nmol/kg, ip measured up to 8 hrs post dose
Glucagon receptor = Glucagon receptor (Homo sapiens, UniProt P47871); assay: Agonist activity at human GCGR expressed in HEK293 cells assessed as increase in cAMP accumulation after 20 mins by HTRF assay; format: functional, cell-based
Chain of Glucagon receptor (P47871 whole entry): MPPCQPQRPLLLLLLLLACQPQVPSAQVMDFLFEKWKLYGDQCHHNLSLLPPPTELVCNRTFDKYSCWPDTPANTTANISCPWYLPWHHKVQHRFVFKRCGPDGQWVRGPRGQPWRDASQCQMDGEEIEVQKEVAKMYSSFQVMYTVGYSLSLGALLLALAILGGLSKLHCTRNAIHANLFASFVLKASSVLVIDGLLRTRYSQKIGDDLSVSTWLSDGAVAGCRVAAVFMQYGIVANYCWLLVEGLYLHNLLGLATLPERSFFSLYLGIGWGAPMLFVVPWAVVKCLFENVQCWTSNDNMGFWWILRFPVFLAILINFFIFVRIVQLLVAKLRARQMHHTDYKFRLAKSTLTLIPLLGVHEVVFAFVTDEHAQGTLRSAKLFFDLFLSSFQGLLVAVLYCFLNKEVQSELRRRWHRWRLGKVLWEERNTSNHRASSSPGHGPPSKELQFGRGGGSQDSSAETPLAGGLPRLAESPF

Mus musculus [2] = assay: Body weight lowering effect in ICR mouse assessed as cumulative changes in body weight at 1000 nmol/kg, ip administered every other day for 2 weeks; format: functional, organism-based
Mus musculus [3] = assay: Antiobesity activity in diet-induced obese C57Bl/6 mouse model assessed as serum leptin level at 3.48 mg/kg, ip administered every other day for 30 days by ELISA (reference value: 1.9 +/- 0.07 ng/ml); format: functional, organism-based
In short: (§1)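 Male C57Bl/6 mice were fed high-fat diet (60% kcal fat) for 12 weeks; DIO mice were ~38 g at 20 weeks. Dosing was i.p. (10 mL/kg in 0.9% saline) every other day at 9 am for 30 days, with saline controls and low-fat-diet lean mice for reference. Insulin, leptin and adiponectin were measured at study end. n=6-8 per group, means ± SD.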

Mus musculus [4] = assay: Antiobesity activity in diet-induced obese C57Bl/6 mouse model assessed as plasma triglyceride level at 3.48 mg/kg, ip administered every other day for 30 days (reference value: 0.84 +/- […]); format: functional, organism-based
Mus musculus [5] = assay: Antiobesity activity in diet-induced obese C57Bl/6 mouse model assessed as serum adiponectin level at 3.48 mg/kg, ip administered every other day for 30 days by ELISA (reference value: 8.9 +/- 0.38 ug/ml); format: functional, organism-based
In short: as §1

Mus musculus [6] = assay: Antiobesity activity in diet-induced obese C57Bl/6 mouse model assessed as plasma insulin level at 3.48 mg/kg, ip administered every other day for 30 days by ELISA (reference value: 13.33 +/- […]); format: functional, organism-based
Mus musculus [7] = assay: Anorectic activity in overnight fasted ICR mouse assessed as reduction in cumulative food intake at 1000 nmol/kg, ip measured at 2 hrs post dose; format: functional, organism-based
In short: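 Male ICR mice, 9 weeks old, […], then given a single i.p. dose of 1000 nmol/kg in 0.9% saline; saline-injected controls. Mice were returned to home cages with preweighed food, which was reweighed at 0.5, 1, 2, 4, 8 and 24 h. Readout is cumulative food intake, n=6-8 per group.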

Mus musculus [8] = assay: Antiobesity activity in diet-induced obese C57Bl/6 mouse model assessed as plasma cholesterol level at 3.48 mg/kg, ip administered every other day for 30 days (reference value: 4.33 +/- […]); format: functional, organism-based
Mus musculus [9] = assay: Anorectic activity in overnight fasted ICR mouse assessed as reduction in cumulative food intake at 1000 nmol/kg, ip measured at <2 hrs post dose; format: functional, organism-based

Compound | Activity (Mus musculus [1]) | EC50 (Glucagon receptor) | Activity (Mus musculus [2]) | Activity (Mus musculus [3]) | Activity (Mus musculus [4]) | Activity (Mus musculus [5]) | Activity (Mus musculus [6]) | Activity (Mus musculus [7]) | Activity (Mus musculus [8]) | Activity (Mus musculus [9])
CC[C@H](C)[C@H](NC(=O)[C@H](Cc1ccccc1)NC(=O)[C@H](CCC(=O)O)NC(=O)[C@H](CCCCN)NC(=O)[C@H](C)NC(=O)[C@H](C)NC(=O)[C@H](CCC(N)=O)NC(=O)CNC(=O)[C@H](CCC(=O)O)NC(=O)[C@H](CC(C)C)NC(=O)[C@H](Cc1ccc(O)cc1)NC(=O)[C@H](CO)NC(=O)[C@H](CO)NC(=O)[C@@H](NC(=O)[C@H](CC(=O)O)NC(=O)[C@H](CO)NC(=O)[C@@H](NC(=O)[C@H](Cc1ccccc1)NC(=O)[C@@H](NC(=O)CNC(=O)[C@H](CCC(=O)O)NC(=O)[C@H](C)NC(=O)[C@@H](N)Cc1c[nH]cn1)[C@@H](C)O)[C@@H](C)O)C(C)C)C(=O)N[C@@H](C)C(=O)N[C@@H](Cc1c[nH]c2ccccc12)C(=O)N[C@@H](CC(C)C)C(=O)N[C@H](C(=O)N[C@@H](CCCCN)C(=O)NCC(=O)N[C@@H](CCCN=C(N)N)C(=O)NCC(=O)O)C(C)C | Active | Not Active | inactive |  |  |  |  |  |  | 
GLUCAGON |  |  | inactive | 1.79 ng/mL | 1.19 mmol/L | 12.2 µg/mL | 8.41 ng/mL | inactive | 5.08 mmol/L | Active
